From PubChem BioAssay AID540337 (Southern Research Specialized Biocontainment Screening …, 2011) come the findings set out here.

What is called IC50 is the point on the concentration scale where inhibition reaches its midpoint.

Structures are written as SMILES. Active and inactive are the calls of the source.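 Rule for the calls: active = at least 50% inhibition of virus-induced cell damage; inactive = the rest.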

This test deals with HEp-2 RSV Long CPE inhibition, luminescence. Nature of the test: antiviral protection of cells from RSV – synthesized compounds, set 12, CPE, dose response (AID 540337). An outline of the steps:
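Assay system: HEp-2 cells infected with RSV strain Long; Schedule: 6 d at 37 °C; Detection: luminescent CPE read-out; Controls: uninfected cell-only wells and virus-infected wells without compound; Replication: triplicate.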
As to `COCCCNC(=O)c1ccc(Cn2c(=O)c3ccccc3n(Cc3cccnc3)c2=O)cc1`, the IC50 was > 50 µM (inactive). Take `COCCCNC(=O)c1ccc(Cn2c(=O)c3ccccc3n(CCc3ccc(C(F)(F)F)cc3)c2=O)cc1`: the IC50 is > 50 µM (inactive). The figure for `COCCCNC(=O)c1ccc(Cn2c(=O)c3ccccc3n(CC3CCCCC3)c2=O)cc1` is > 50 µM (inactive); for `COCCCNC(=O)c1ccc(Cn2c(=O)c3ccccc3n(CCc3ccc(Br)cc3)c2=O)cc1` it is > 50 µM (inactive). Turning to `COCCCNC(=O)c1ccc(Cn2c(=O)c3ccccc3n(Cc3ccc(C)cc3)c2=O)cc1`, the IC50 was 2.5 µM. In the case of `COCCCNC(=O)c1ccc(Cn2c(=O)c3ccccc3n(CCc3ccc(C)cc3)c2=O)cc1`, the IC50 was > 50 µM (inactive).

Turning to `COCCCNC(=O)c1ccc(Cn2c(=O)c3ccccc3n(Cc3ccccn3)c2=O)cc1`, the IC50 was > 50 µM (inactive).
